From paper PMC5970367 (Chembiochem : a European journal of chemical biology, 2017)

Assays:
[1] = tested on: fluorescein-labeled IRES SLIIb; assay: Time-dependent MALDI-TOF mass spectrometry of SLIIb cleavage; type: biochemical, hepatitis C virus; conditions: for Initial Rate (%Overhang/min), 2′, 3′-cPO4: overhang 2′,3′-cyclic phosphates; for Initial Rate (%Overhang/min), 2′, 3′-cPO4 / Initial Rate (%Overhang/min), 3′-AL / Initial Rate (%Overhang/min), 3′-OH / Initial Rate (%Overhang/min), 3′-PO4 / Initial Rate (%Overhang/min), 3′-PGA / Initial Rate (%Overhang/min), 3′-PG / Initial Rate (%Overhang/min), 5′-AL / Initial Rate (%Overhang/min), 5′-GemDiol / Initial Rate (%Overhang/min), 5′-OH / Initial Rate (%Overhang/min), 5′-PO4 / Initial Rate (%Overhang/min), 5′-PPA: MALDI-TOF time dependence; for Initial Rate (%Overhang/min), 3′-AL: overhang 3′-aldehyde; for Initial Rate (%Overhang/min), 3′-OH: overhang 3′-hydroxyl; for Initial Rate (%Overhang/min), 3′-PO4: overhang 3′-phosphates; for Initial Rate (%Overhang/min), 3′-PGA: overhang 3′-phosphoglycaldehyde; for Initial Rate (%Overhang/min), 3′-PG: overhang 3′-phosphoglycolate; for Initial Rate (%Overhang/min), 5′-AL: overhang 5′-aldehyde; for Initial Rate (%Overhang/min), 5′-GemDiol: overhang 5′-geminal diol; for Initial Rate (%Overhang/min), 5′-OH: overhang 5′-hydroxyl; for Initial Rate (%Overhang/min), 5′-PO4: overhang 5′-phosphate; for Initial Rate (%Overhang/min), 5′-PPA: overhang 5′-phosphopropenal; for Relative Initial Rate (Normalized Intensity/min × 1000), position A6 / Relative Initial Rate (Normalized Intensity/min × 1000), position A15 / Relative Initial Rate (Normalized Intensity/min × 1000), position A19 / Relative Initial Rate (Normalized Intensity/min × 1000), position A27 / Relative Initial Rate (Normalized Intensity/min × 1000), position A30 / Relative Initial Rate (Normalized Intensity/min × 1000), position C10 / Relative Initial Rate (Normalized Intensity/min × 1000), position C33 / Relative Initial Rate (Normalized Intensity/min × 1000), position G5 / Relative Initial Rate (Normalized Intensity/min × 1000), position G9 / Relative Initial Rate (Normalized Intensity/min × 1000), position G11 / Relative Initial Rate (Normalized Intensity/min × 1000), position G28 / Relative Initial Rate (Normalized Intensity/min × 1000), position U12 / Relative Initial Rate (Normalized Intensity/min × 1000), position U14 / Relative Initial Rate (Normalized Intensity/min × 1000), position U25 / Relative Initial Rate (Normalized Intensity/min × 1000), position U26 / Relative Initial Rate (Normalized Intensity/min × 1000), position U29 / Relative Initial Rate (Normalized Intensity/min × 1000), position U31: 10 μM SLIIb, 10 μM copper-peptide
Summary of the method: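 Reactions contained 10 μM Fl-SLIIb, 10 μM Cu–peptide, 1 mM ascorbate and 1 mM H2O2, and were sampled at 2–180 min. They were quenched on ice, C18-desalted, and analysed by negative-ion reflectron MALDI-TOF (HPA/ammonium citrate matrix, ≥1000 shots). Peaks with m/z >1500 and S/N >5 were assigned against expected product masses. Products were summed per overhang type and expressed as a fraction at each time point. Initial rate was taken from the linear region (first ~40 min).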

[2] = tested on: 5′-fluorescein labeled HCV SLIIb; assay: Reaction kinetics via fluorescence; type: biochemical, hepatitis C virus; conditions: pseudo Michaelis-Menten, catalytic efficiency
Summary of the method: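 Copper–peptide complexes were formed at 1.1:1 peptide:Cu. Each complex was added to 333 nM 5′-fluorescein-SLIIb with 1 mM ascorbic acid and 1 mM H2O2 in 20 mM HEPES (pH 7.4, 100 mM NaCl) at 25 °C. Fluorescence loss was followed at ex 491/em 518 nm and converted to RNA concentration by a calibration curve. Initial velocities were plotted against catalyst concentration and fit to Michaelis–Menten to give KM and kcat. Values are the mean of ≥3 trials.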

Substance	Initial Rate (%Overhang/min), 2′, 3′-cPO4 [1]	Initial Rate (%Overhang/min), 3′-AL [1]	Initial Rate (%Overhang/min), 3′-OH [1]	Initial Rate (%Overhang/min), 3′-PO4 [1]	Initial Rate (%Overhang/min), 3′-PGA [1]	Initial Rate (%Overhang/min), 3′-PG [1]	Initial Rate (%Overhang/min), 5′-AL [1]	Initial Rate (%Overhang/min), 5′-GemDiol [1]	Initial Rate (%Overhang/min), 5′-OH [1]	Initial Rate (%Overhang/min), 5′-PO4 [1]	Initial Rate (%Overhang/min), 5′-PPA [1]	Relative Initial Rate (Normalized Intensity/min × 1000), position A6 [1]	Relative Initial Rate (Normalized Intensity/min × 1000), position A15 [1]	Relative Initial Rate (Normalized Intensity/min × 1000), position A19 [1]	Relative Initial Rate (Normalized Intensity/min × 1000), position A27 [1]	Relative Initial Rate (Normalized Intensity/min × 1000), position A30 [1]	Relative Initial Rate (Normalized Intensity/min × 1000), position C10 [1]	Relative Initial Rate (Normalized Intensity/min × 1000), position C33 [1]	Relative Initial Rate (Normalized Intensity/min × 1000), position G5 [1]	kcat/KM [2]	further results
GGHARFK-Cu [4-Cu]	0.5 ± 0.1 %Overhang/min	0.5 ± 0.1 %Overhang/min	1.2 ± 0.4 %Overhang/min	0.1 ± 0.1 %Overhang/min	1.1 ± 0.4 %Overhang/min	1.5 ± 0.4 %Overhang/min	0.2 ± 0.1 %Overhang/min	0.8 ± 0.1 %Overhang/min	1.1 ± 0.4 %Overhang/min	0.4 ± 0.1 %Overhang/min	1.4 ± 0.3 %Overhang/min	- ^a	14.2 ± 4.6 Normalized Intensity/min × 1000	2.9 ± 1.4 Normalized Intensity/min × 1000	2.1 ± 0.3 Normalized Intensity/min × 1000	<1 Normalized Intensity/min × 1000	- ^a	- ^a	- ^a	633 M⁻¹ s⁻¹	Relative Initial Rate (Normalized Intensity/min × 1000), position G9 [1]: 2.0 ± 0.5 Normalized Intensity/min × 1000; Relative Initial Rate (Normalized Intensity/min × 1000), position G11 [1]: - ^a; Relative Initial Rate (Normalized Intensity/min × 1000), position G28 [1]: - ^a; Relative Initial Rate (Normalized Intensity/min × 1000), position U12 [1]: - ^a; Relative Initial Rate (Normalized Intensity/min × 1000), position U14 [1]: - ^a; Relative Initial Rate (Normalized Intensity/min × 1000), position U25 [1]: - ^a; Relative Initial Rate (Normalized Intensity/min × 1000), position U26 [1]: 1.9 ± 0.4 Normalized Intensity/min × 1000; Relative Initial Rate (Normalized Intensity/min × 1000), position U29 [1]: - ^a; Relative Initial Rate (Normalized Intensity/min × 1000), position U31 [1]: 1.4 ± 0.4 Normalized Intensity/min × 1000
GGHDRFK-Cu [9-Cu]	–	–	–	–	–	–	–	–	–	–	–	–	–	–	–	–	–	–	–	550 M⁻¹ s⁻¹	–
GGHFRFK-Cu [12-Cu]	–	–	–	–	–	–	–	–	–	–	–	–	–	–	–	–	–	–	–	167 M⁻¹ s⁻¹	–
GGHKFRY-Cu [8-Cu]	0.1 ± 0.1 %Overhang/min	0.2 ± 0.1 %Overhang/min	0.4 ± 0.1 %Overhang/min	1.3 ± 0.2 %Overhang/min	0.3 ± 0.1 %Overhang/min	0.1 ± 0.1 %Overhang/min	0.9 ± 0.1 %Overhang/min	0.5 ± 0.1 %Overhang/min	1.1 ± 0.4 %Overhang/min	0.7 ± 0.1 %Overhang/min	0.7 ± 0.1 %Overhang/min	- ^a	- ^a	- ^a	1.1 ± 0.3 Normalized Intensity/min × 1000	<1 Normalized Intensity/min × 1000	- ^a	- ^a	3.7 ± 1.8 Normalized Intensity/min × 1000	120 M⁻¹ s⁻¹	Relative Initial Rate (Normalized Intensity/min × 1000), position G9 [1]: - ^a; Relative Initial Rate (Normalized Intensity/min × 1000), position G11 [1]: 0.6 ± 0.2 Normalized Intensity/min × 1000; Relative Initial Rate (Normalized Intensity/min × 1000), position G28 [1]: <1 Normalized Intensity/min × 1000; Relative Initial Rate (Normalized Intensity/min × 1000), position U12 [1]: - ^a; Relative Initial Rate (Normalized Intensity/min × 1000), position U14 [1]: - ^a; Relative Initial Rate (Normalized Intensity/min × 1000), position U25 [1]: <1 Normalized Intensity/min × 1000; Relative Initial Rate (Normalized Intensity/min × 1000), position U26 [1]: <1 Normalized Intensity/min × 1000; Relative Initial Rate (Normalized Intensity/min × 1000), position U29 [1]: <1 Normalized Intensity/min × 1000; Relative Initial Rate (Normalized Intensity/min × 1000), position U31 [1]: - ^a
GGHNRFK-Cu [10-Cu]	–	–	–	–	–	–	–	–	–	–	–	–	–	–	–	–	–	–	–	67 M⁻¹ s⁻¹	–
GGHYAFK-Cu [5-Cu]	0.2 ± 0.1 %Overhang/min	0.2 ± 0.1 %Overhang/min	1.2 ± 0.1 %Overhang/min	0.8 ± 0.1 %Overhang/min	0.1 ± 0.1 %Overhang/min	0.1 ± 0.1 %Overhang/min	1.0 ± 0.2 %Overhang/min	0.5 ± 0.1 %Overhang/min	0.6 ± 0.1 %Overhang/min	1.5 ± 0.6 %Overhang/min	0.2 ± 0.1 %Overhang/min	- ^a	- ^a	1.0 ± 0.7 Normalized Intensity/min × 1000	1.1 ± 0.3 Normalized Intensity/min × 1000	- ^a	1.0 ± 0.2 Normalized Intensity/min × 1000	<1 Normalized Intensity/min × 1000	<1 Normalized Intensity/min × 1000	300 M⁻¹ s⁻¹	Relative Initial Rate (Normalized Intensity/min × 1000), position G9 [1]: - ^a; Relative Initial Rate (Normalized Intensity/min × 1000), position G11 [1]: - ^a; Relative Initial Rate (Normalized Intensity/min × 1000), position G28 [1]: - ^a; Relative Initial Rate (Normalized Intensity/min × 1000), position U12 [1]: <1 Normalized Intensity/min × 1000; Relative Initial Rate (Normalized Intensity/min × 1000), position U14 [1]: - ^a; Relative Initial Rate (Normalized Intensity/min × 1000), position U25 [1]: 3.1 ± 0.6 Normalized Intensity/min × 1000; Relative Initial Rate (Normalized Intensity/min × 1000), position U26 [1]: - ^a; Relative Initial Rate (Normalized Intensity/min × 1000), position U29 [1]: - ^a; Relative Initial Rate (Normalized Intensity/min × 1000), position U31 [1]: - ^a
GGHYRAK-Cu [6-Cu]	0.7 ± 0.1 %Overhang/min	0.8 ± 0.1 %Overhang/min	0.1 ± 0.1 %Overhang/min	0.7 ± 0.2 %Overhang/min	0.6 ± 0.1 %Overhang/min	1.2 ± 0.1 %Overhang/min	0.8 ± 0.1 %Overhang/min	0.9 ± 0.3 %Overhang/min	1.2 ± 0.3 %Overhang/min	1.2 ± 0.2 %Overhang/min	1.9 ± 0.1 %Overhang/min	1.7 ± 0.5 Normalized Intensity/min × 1000	<1 Normalized Intensity/min × 1000	- ^a	- ^a	2.4 ± 0.3 Normalized Intensity/min × 1000	- ^a	1.4 ± 0.5 Normalized Intensity/min × 1000	- ^a	17 M⁻¹ s⁻¹	Relative Initial Rate (Normalized Intensity/min × 1000), position G9 [1]: - ^a; Relative Initial Rate (Normalized Intensity/min × 1000), position G11 [1]: <1 Normalized Intensity/min × 1000; Relative Initial Rate (Normalized Intensity/min × 1000), position G28 [1]: 2.3 ± 1.6 Normalized Intensity/min × 1000; Relative Initial Rate (Normalized Intensity/min × 1000), position U12 [1]: - ^a; Relative Initial Rate (Normalized Intensity/min × 1000), position U14 [1]: <1 Normalized Intensity/min × 1000; Relative Initial Rate (Normalized Intensity/min × 1000), position U25 [1]: - ^a; Relative Initial Rate (Normalized Intensity/min × 1000), position U26 [1]: - ^a; Relative Initial Rate (Normalized Intensity/min × 1000), position U29 [1]: - ^a; Relative Initial Rate (Normalized Intensity/min × 1000), position U31 [1]: - ^a
